Activity calls are given as the source filed them. The rule behind the calls is not given here.
Tests used:
[1] = target: T1, Cathepsin G (Homo sapiens) (UniProt P08311); assay: Inhibitory activity against Cathepsin G (CatG) at 63 uM concentration
T1 sequence (whole entry): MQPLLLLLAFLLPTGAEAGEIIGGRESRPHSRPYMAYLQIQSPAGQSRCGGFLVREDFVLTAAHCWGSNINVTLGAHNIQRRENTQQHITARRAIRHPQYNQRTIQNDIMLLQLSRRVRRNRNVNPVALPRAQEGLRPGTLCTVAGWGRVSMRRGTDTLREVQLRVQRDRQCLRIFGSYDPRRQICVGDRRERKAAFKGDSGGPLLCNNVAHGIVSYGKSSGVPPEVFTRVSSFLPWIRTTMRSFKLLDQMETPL
Outline: (§1)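 Percent inhibition of enzyme activity at a single inhibitor concentration. Assays run at 25 °C in 0.1 M HEPES, 0.5 M NaCl, pH 7.5, with 9-11% DMSO. The method otherwise follows an earlier report.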

[2] = target: T2, Chymotrypsin-like elastase family member 2A (Sus scrofa) (UniProt P08419); assay: Inhibitory activity against Porcine Pancreatic Elastase (PPE) at 63 uM concentration; outline: as §1
T2 sequence (whole entry): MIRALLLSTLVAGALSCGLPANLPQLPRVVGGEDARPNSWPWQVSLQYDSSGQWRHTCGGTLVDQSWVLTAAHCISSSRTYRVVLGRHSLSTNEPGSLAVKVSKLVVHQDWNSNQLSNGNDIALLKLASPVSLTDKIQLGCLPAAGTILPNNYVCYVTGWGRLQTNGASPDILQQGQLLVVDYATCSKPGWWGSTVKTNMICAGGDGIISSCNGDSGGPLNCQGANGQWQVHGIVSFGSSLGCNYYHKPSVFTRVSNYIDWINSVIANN

[3] = target: Chymotrypsinogen A (Bos taurus) (UniProt P00766); assay: Inhibitory activity against Chymotrypsinogen at 63 uM concentration; outline: as §1
[4] = target: T3, Neutrophil elastase (Homo sapiens) (UniProt P08246); assay: Inhibitory activity against Human Leukocyte Elastase (HLE) at 63 uM concentration; outline: as §1
T3 sequence (whole entry): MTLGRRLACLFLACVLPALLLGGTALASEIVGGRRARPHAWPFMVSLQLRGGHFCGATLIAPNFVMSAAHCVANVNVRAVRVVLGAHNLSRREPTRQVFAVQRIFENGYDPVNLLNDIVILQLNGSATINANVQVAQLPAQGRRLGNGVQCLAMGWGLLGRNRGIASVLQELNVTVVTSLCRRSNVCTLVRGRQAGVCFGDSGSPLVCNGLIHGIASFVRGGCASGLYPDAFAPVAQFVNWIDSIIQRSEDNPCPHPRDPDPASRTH

[5] = target: T1, Cathepsin G (Homo sapiens); assay: Inhibitory activity against Cathepsin G (CatG) at 27 uM concentration
[6] = target: T3, Neutrophil elastase (Homo sapiens); conditions: 27 uM
[7] = target: T2, Chymotrypsin-like elastase family member 2A (Sus scrofa); assay: Inhibitory activity against Porcine Pancreatic Elastase (PPE) at 27 uM concentration; NI = no inhibition
[8] = target: Chymotrypsinogen A (Bos taurus) (UniProt P00766); assay: Inhibitory activity against Chymotrypsinogen at 27 uM concentration
Neutrophil elastase [9] = target: T4, Neutrophil elastase (Homo sapiens, UniProt P08246); assay: Compound was tested for the enzyme inhibitory activity against Human Leukocyte Elastase (HLE) at 27 uM concentration
T4 sequence (P08246 whole entry): T3 sequence (whole entry)

[10] = target: T3, Neutrophil elastase (Homo sapiens); assay: Inhibitory activity against Human Leukocyte Elastase (HLE) at 65 uM concentration
[11] = target: T1, Cathepsin G (Homo sapiens); assay: Inhibitory activity against Cathepsin G (CatG) at 65 uM concentration
[12] = target: T2, Chymotrypsin-like elastase family member 2A (Sus scrofa); assay: Inhibitory activity against Porcine Pancreatic Elastase (PPE) at 65 uM concentration; NI = no inhibition
Neutrophil elastase [13] = target: T4, Neutrophil elastase; assay: Compound was tested for the enzyme inhibitory activity against Human Leukocyte Elastase (HLE) at 65 uM concentration
[14] = target: T1, Cathepsin G (Homo sapiens); assay: Inhibitory activity against Cathepsin G (CatG) at 56 uM concentration; NI = no inhibition
[15] = target: Chymotrypsinogen A (Bos taurus) (UniProt P00766); assay: Inhibitory activity against Chymotrypsinogen at 56 uM concentration; NI = no inhibition
[16] = target: T3, Neutrophil elastase (Homo sapiens); assay: Inhibitory activity against Human Leukocyte Elastase (HLE) at 56 uM concentration; NI = no inhibition
[17] = target: T2, Chymotrypsin-like elastase family member 2A (Sus scrofa); assay: Inhibitory activity against Porcine Pancreatic Elastase (PPE) at 56 uM concentration; NI = no inhibition
[18] = target: T1, Cathepsin G (Homo sapiens); assay: Inhibitory activity against Cathepsin G (CatG) at 53 uM concentration; outline: as §1
[19] = target: T2, Chymotrypsin-like elastase family member 2A (Sus scrofa); assay: Inhibitory activity against Porcine Pancreatic Elastase (PPE) at 53 uM concentration; NI = no inhibition; outline: as §1
[20] = target: Chymotrypsinogen A (Bos taurus) (UniProt P00766); assay: Inhibitory activity against Chymotrypsinogen at 53 uM concentration; outline: as §1
[21] = target: T3, Neutrophil elastase (Homo sapiens); assay: Inhibitory activity against Human Leukocyte Elastase (HLE) at 53 uM concentration; outline: as §1
Neutrophil elastase [22] = target: T4, Neutrophil elastase; assay: Compound was tested for the enzyme inhibitory activity against Human Leukocyte Elastase (HLE) at 53 uM concentration; outline: as §1
[23] = target: T2, Chymotrypsin-like elastase family member 2A (Sus scrofa); assay: Inhibitory activity against Porcine Pancreatic Elastase (PPE) at 30 uM concentration
[24] = target: T1, Cathepsin G (Homo sapiens); assay: Inhibitory activity against Cathepsin G (CatG) at 30 uM concentration; NI = no inhibition
[25] = target: Chymotrypsinogen A (Bos taurus) (UniProt P00766); assay: Inhibitory activity against Chymotrypsinogen at 30 uM concentration
[26] = target: T3, Neutrophil elastase (Homo sapiens); assay: Inhibitory activity against Human Leukocyte Elastase (HLE) at 30 uM concentration
[27] = target: T3, Neutrophil elastase (Homo sapiens); assay: Inhibitory activity against Human Leukocyte Elastase (HLE) at 59 uM concentration
[28] = target: T2, Chymotrypsin-like elastase family member 2A (Sus scrofa); assay: Inhibitory activity against Porcine Pancreatic Elastase (PPE) at 59 uM concentration; NI = no inhibition
[29] = target: T3, Neutrophil elastase (Homo sapiens); assay: Inhibitory activity against Human Leukocyte Elastase (HLE) at 58 uM concentration
[30] = target: T1, Cathepsin G (Homo sapiens); assay: Inhibitory activity against Cathepsin G (CatG) at 58 uM concentration
[31] = target: T2, Chymotrypsin-like elastase family member 2A (Sus scrofa); assay: Inhibitory activity against Porcine Pancreatic Elastase (PPE) at 58 uM concentration
[32] = target: Chymotrypsinogen A (Bos taurus) (UniProt P00766); assay: Inhibitory activity against Chymotrypsinogen at 58 uM concentration
[33] = target: T2, Chymotrypsin-like elastase family member 2A (Sus scrofa); assay: Inhibitory activity against Porcine Pancreatic Elastase (PPE) at 62 uM concentration; NI = no inhibition
[34] = target: T1, Cathepsin G (Homo sapiens); assay: Inhibitory activity against Cathepsin G (CatG) at 62 uM concentration
Neutrophil elastase [35] = target: T4, Neutrophil elastase; assay: Compound was tested for the enzyme inhibitory activity against Human Leukocyte Elastase (HLE) at 62 uM concentration
[36] = target: T3, Neutrophil elastase (Homo sapiens); assay: Inhibitory activity against Human Leukocyte Elastase (HLE) at 62 uM concentration
[37] = target: T3, Neutrophil elastase (Homo sapiens); assay: Inhibitory activity against Human Leukocyte Elastase (HLE) at 61 uM concentration
[38] = target: T1, Cathepsin G (Homo sapiens); assay: Inhibitory activity against Cathepsin G (CatG) at 61 uM concentration; NI = no inhibition
[39] = target: Chymotrypsinogen A (Bos taurus) (UniProt P00766); assay: Inhibitory activity against Chymotrypsinogen at 61 uM concentration
[40] = target: T2, Chymotrypsin-like elastase family member 2A (Sus scrofa); assay: Inhibitory activity against Porcine Pancreatic Elastase (PPE) at 61 uM concentration; NI = no inhibition

O=C1c2cccc(O)c2C(=O)c2c(O)cc(CO)cc21
inhibition [1]: 3%
inhibition [2]: 18%
inhibition [3]: 13%
inhibition [4]: 21%

COc1cc(OC)c2c(c1)C(=O)c1ccc(C)c(O)c1C2=O
inhibition [5]: 4%
inhibition [6]: 80%
inhibition [7]: inactive
inhibition [8]: 7%
IC50 (Neutrophil elastase [9]): 13 µM

COc1cc(O)c2c(c1)C(=O)c1cc(C)cc(O)c1C2=O [PHYSCION]
inhibition [10]: 100%
inhibition [11]: 39%
inhibition [12]: inactive
IC50 (Neutrophil elastase [13]): 6.2 µM

CC(=O)Oc1cccc2c1C(=O)c1c(OC(C)=O)cc(C)cc1C2=O
inhibition [14]: inactive
inhibition [15]: inactive
inhibition [16]: inactive
inhibition [17]: inactive

Cc1cc(O)c2c(c1)C(=O)c1cc(O)cc(O)c1C2=O [EMODIN]
inhibition [18]: 42%
inhibition [19]: inactive
inhibition [20]: 2%
inhibition [21]: 55%
IC50 (Neutrophil elastase [22]): 52 µM

COc1cc(OC)c2c(c1)C(=O)c1cc(C)cc(OC)c1C2=O
inhibition [23]: 4%
inhibition [24]: inactive
inhibition [25]: 6%
inhibition [26]: 16%

CC(=O)Oc1cccc2c1C(=O)c1c(OC(C)=O)cc(CBr)cc1C2=O
inhibition [27]: 33%
inhibition [28]: inactive

O=C(O)c1cc(O)c2c(c1)C(=O)c1cc(O)cc(O)c1C2=O
inhibition [29]: 21%
inhibition [30]: 14%
inhibition [31]: 9%
inhibition [32]: 3%

CCCOc1cc(O)c2c(c1)C(=O)c1cc(C)cc(O)c1C2=O
inhibition [33]: inactive
inhibition [34]: 35%
IC50 (Neutrophil elastase [35]): 5.9 µM
inhibition [36]: 100%

CC(=O)OCc1cc(OC(C)=O)c2c(c1)C(=O)c1cccc(OC(C)=O)c1C2=O
inhibition [37]: 30%
inhibition [38]: inactive
inhibition [39]: 3%
inhibition [40]: inactive
